According to ChEMBL document CHEMBL2057093, “New oxirane derivatives of 1,4-naphthoquinones and their evaluation against T. cruzi epimastigote forms” (Bioorg Med Chem, 2012):
pIC50: −log10 of the molar value.

What was measured:
Trypanosoma cruzi [1] = experiment: Antitrypanosomal activity against Trypanosoma cruzi Y epimastigotes assessed as cell death at 50 uM after 72 hrs by propidium iodide staining-based flow cytometric analysis; format: functional
In short: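 T. cruzi Y epimastigotes at 5 × 10^5 cells/mL exposed to compound at 50 µM for 72 h. Cells then centrifuged (1500 g), washed in PBS and stained with 30 µg/mL propidium iodide for 15 min. Flow cytometry acquired 10,000 events in the epimastigote gate, and PI-positive cells were counted as dead. Mean and SD from at least two independent experiments in duplicate.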

Trypanosoma cruzi [2] = experiment: Antitrypanosomal activity against Trypanosoma cruzi Y epimastigotes after 72 hrs by Neubauer counter-based microscopic analysis; format: functional, organism-based
In short: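 T. cruzi Y epimastigotes (10^6 cells/mL) grown in BHI medium with 10% fetal bovine serum at 28 °C and exposed to compounds from 5 mM DMSO stocks for 72 h. Parasites counted directly in a Neubauer chamber by light microscopy. Untreated and 1% DMSO (v/v) cultures served as negative controls. IC50 (50% growth inhibition) computed by Probit analysis.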

[3] = Cytotoxicity against african green monkey Vero cells after 72 hrs by spectrophotometric analysis; format: cell-based; conditions: chlorocebus sabaeus
In short: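 VERO kidney fibroblasts kept in DMEM with 5% fetal bovine serum and HEPES. Seeded at 10^5 cells/well and allowed to adhere 24 h at 37 °C, then exposed to compounds for 72 h. Cells were PBS-washed, fixed in 0.2% formaldehyde, stained 1 h with 0.2% Coomassie Brilliant Blue R-250, and eluted with 1% SDS. Absorbance read at 595 nm. CC50 by Probit from triplicate runs.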

Row | SMILES | Activity (Trypanosoma cruzi [1]) | pIC50 (Trypanosoma cruzi [2]) | CC50 at 72 h [3]
1 | O=C1C(Cl)=C(Cl)C(=O)c2ccccc21 [Dichlon] | 84.3% | 7.05 | 6.3 µM
2 | CC1(C)CCC2=C(O1)C(=O)c1ccccc1C2=O [ALPHA-LAPACHONE] | 82.7% | 5.50 | 1.2 µM
3 | CC1(C)CCC23CC2(O1)C(=O)c1ccccc1C3=O (stereo not given) | 3.1% | 4.22 | 66 µM
4 | COC1=CC(=O)c2ccccc2C1=O [2-Methoxy-1,4-naphthoquinone] | 82.3% | 5.50 | 13 µM
5 | CC1(C)CC2=C(O1)C1(CO1)c1ccccc1C2=O (stereo not given) | 88.5% | 4.71 | 19 µM
6 | CC1(C)CCC2=C(O1)C(=O)C1=C(CCCC1)C2=O | 84.2% | 4.79 | 11.7 µM
7 | C=CCOC1=CC(=O)c2ccccc2C1=O | 86.3% | 7.70 | < 1 µM
8 | CC1(C)CCC2=C(O1)c1ccccc1C(=O)C2=O [LAPACHONE] | 91.3% | > 5.51 | < 3.1 µM
9 | O=C(Cn1ccnc1[N+](=O)[O-])NCc1ccccc1 [BENZNIDAZOLE] | 26.8% | 4.94 | 48 µM
10 | CC1(C)CC2=C(O1)C(=O)c1ccccc1C2=O | 91.4% | 5.06 | 2.7 µM
11 | CC1(C)CCC2=C(O1)C1(CO1)c1ccccc1C2=O (stereo not given) | 85.6% | 7.30 | > 50 µM
12 | O=C1C(Cl)=C(Cl)C2(CO2)c2ccccc21 (stereo not given) | 84.7% | 5.02 | 19 µM
13 | CC1(C)CCC2=C(O1)C1(CO1)C1=C(CCCC1)C2=O (stereo not given) | 17.9% | 4.79 | 58.1 µM
14 | COC1=CC(=O)c2ccccc2C12CO2 (stereo not given) | 74.2% | 5.95 | 44 µM
15 | C=CCOC1=CC(=O)c2ccccc2C12CO2 (stereo not given) | 84.5% | 6.70 | < 1 µM
